In assay [1] the test system is P388. Put plainly: Percentage increase in life span of murine leukemia P388 resistant to 5-FU, at a dose 300 mg/kg. The class given is functional. Particulars: Mus musculus. In a few lines:
(§1)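 P-388 model in male BDF₁ mice, six per group, average weight 23 g: 1×10^6 cells ip on day 0, then compound in 0.9% saline ip daily ×5 from 24 h. Mice were observed up to 60 days. % ILS = (T/C − 1) × 100, using median survival of treated mice versus saline-treated controls.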

The subject of assay [2] is P388. Put plainly: Percentage increase in life span of murine leukemia P388 resistant to 5-FU at dose 108 mg/kg. The class given is functional. The conditions noted are these: Mus musculus. In short, it runs like this:
as §1

Assay [3] has as its system P388. Put plainly: Percentage increase in life span of murine leukemia P388 resistant to 5-FU at dose 180 mg/kg. The class given is functional. The conditions noted are these: Mus musculus. In short, it runs like this:
as §1

The subject of assay [4] is P388. Put plainly: Percentage increase in life span of murine leukemia P388 resistant to 5-FU at dose 500 mg/kg. The conditions noted are these: Mus musculus. The class given is functional. In a few lines:
as §1

The subject of assay [5] is P388. Put plainly: Percentage increase in life span of murine leukemia P388 sensitive to 5-FU, at dose 108 mg/kg. The class given is functional. Particulars: Mus musculus. In short, it runs like this:
as §1

In assay [6] the test system is P388. Put plainly: Percentage increase in life span of murine leukemia P388 sensitive to 5-FU, at dose 180 mg/kg. The format is functional. The conditions noted are these: Mus musculus. In short, it runs like this: as §1
In assay [7] the test system is P388. Put plainly: Percentage increase in life span of murine leukemia P388 sensitive to 5-FU, at dose 300 mg/kg. The format is functional. The conditions noted are these: Mus musculus. In short, it runs like this:
as §1

Assay [8] concerns P388. Put plainly: Average percentage weight change on day 6 in murine leukemia P388 resistant to 5-FU at dose 108 mg/kg. The format is functional, Mus musculus. In short, it runs like this: (§2)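 Male BDF₁ mice, six per group, average weight 23 g, were inoculated ip on day 0 with 1×10^6 P-388 leukemia cells, either 5-FU-sensitive or 5-FU-resistant. Compound in 0.9% saline was given ip once daily for 5 consecutive days, starting 24 h after tumor transplantation. Saline-treated animals served as controls.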

In assay [9] the test system is P388. Put plainly: Average percentage weight change on day 6 in murine leukemia P388 resistant to 5-FU at dose 300 mg/Kg. The format is functional, Mus musculus. In a few lines: as §2
The subject of assay [10] is P388. Put plainly: Average percentage weight change on day 6 in murine leukemia P388 resistant to 5-FU at dose 500 mg/kg. The class given is functional, Mus musculus. In a few lines:
as §2

In assay [11] the test system is P388. Put plainly: Percentage increase in life span of murine leukemia P388 sensitive to 5-FU at dose 500 mg/kg. The format is functional. The conditions noted are these: Mus musculus. In short, it runs like this: as §1
Assay [12] concerns P388. Put plainly: Average percentage weight change on day 6 in murine leukemia P388 sensitive to 5-FU at dose 108 mg/kg. The class given is functional, Mus musculus. In short, it runs like this:
as §2

Assay [13] has as its system P388. Put plainly: Average percentage weight change on day 6 in murine leukemia P388 sensitive to 5-FU at dose 180 mg/kg. The format is functional, Mus musculus. In a few lines: as §2
The test system of assay [14] is P388. Put plainly: Average percentage weight change on day 6 in murine leukemia P388 sensitive to 5-FU at dose 300 mg/kg. The format is functional, Mus musculus. In short, it runs like this: as §2
For assay [15], the system named is P388. Put plainly: Average percentage weight change on day 6 in murine leukemia P388 sensitive to 5-FU at dose 500 mg/kg. The format is functional, Mus musculus. In short, it runs like this:
as §2

Assay [16] concerns P388. Put plainly: Median survival time (MST) of murine leukemia P388 (1*10e 6 cells) resistant to 5-FU in mice at dose of 108 mg/kg(ip). The format is functional, Mus musculus. In a few lines: (§3)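 Male BDF₁ mice, six per group, average weight 23 g, were inoculated ip with 1×10^6 P-388 cells on day 0. Compound in 0.9% saline was given ip daily for 5 days from 24 h post-implant. Mice were followed for 60 days or until death, and median survival time was recorded. Saline-treated controls numbered 20 mice.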

In assay [17] the test system is P388. Put plainly: Median survival time (MST) of murine leukemia P388 (1*10e 6 cells) resistant to 5-FU in mice at dose of 180 mg/kg(ip). The class given is functional, Mus musculus. In short, it runs like this:
as §3

The test system of assay [18] is P388. Put plainly: Median survival time (MST) of murine leukemia P388 (1*10e 6 cells) resistant to 5-FU in mice at dose of 300 mg/kg(ip). The format is functional, Mus musculus. In a few lines: as §3
Assay [19] relates to P388. Put plainly: Median survival time (MST) of murine leukemia P388 (1*10e 6 cells) sensitive to 5-FU in mice at dose of 500 mg/kg(ip). The format is functional, Mus musculus. In a few lines:
as §3

The test system of assay [20] is P388. Put plainly: Median survival time (MST) of murine leukemia P388 (1*10e 6 cells) resistant to 5-FU in mice at dose of 500 mg/kg(ip). The class given is functional, Mus musculus. In short, it runs like this: as §3
In assay [21] the test system is P388. Put plainly: Median survival time (MST) of murine leukemia P388 (1*10e 6 cells) sensitive to 5-FU in mice at dose of 108 mg/kg(ip). The format is functional, Mus musculus. In short, it runs like this: as §3
Assay [22] has as its system P388. Put plainly: Median survival time (MST) of murine leukemia P388 (1*10e 6 cells) sensitive to 5-FU in mice at dose of 180 mg/kg(ip). The class given is functional, Mus musculus. In a few lines:
as §3

The subject of assay [23] is P388. Put plainly: Median survival time (MST) of murine leukemia P388 (1*10e 6 cells) sensitive to 5-FU in mice at dose of 300 mg/kg(ip). The class given is functional, Mus musculus. In short, it runs like this:
as §3

Assay [24] has as its system P388. Put plainly: Average percentage weight change on day 6 in murine leukemia P388 resistant to 5-FU at dose 180 mg/kg. The format is functional, Mus musculus. In a few lines: as §2

As a reminder, the ILS is how much longer treated animals lived than controls. A high value points to much gain in survival. Regarding `O=c1[nH]c(=O)n([C@H]2C[C@H](O)[C@@H](COP3(=O)OCCCO3)O2)cc1F`, the ILS at 300 mg/kg in the assay on P388 [1] was found to be 0%; in the assay on P388 [7], 22%. Moreover, the increase in lifespan (ILS) at 108 mg/kg in the assay on P388 [2] turned out to be 0%; in the assay with P388 [5], 11%. Besides, the figures for the ILS at 180 mg/kg in the assay with P388 [3] and in the assay on P388 [6] were 0% and 11%, respectively. In addition, the ILS at 500 mg/kg with P388 [4] is 0%; in the assay on P388 [11], 33%. The Weight change in the assay on P388 [8] is 6.3%; in the assay on P388 [9] it was 1.2%; in the assay on P388 [10], 0.6%; in the assay on P388 [12], 1.7%; in the assay with P388 [13], 0%; in the assay with P388 [14], -8.8%. The Weight change is -12.4% in the assay with P388 [15] and 4.1% in the assay on P388 [24]. Moreover, the MST in the assay with P388 [16] came out at 10 days; with P388 [17], 10 days; in the assay with P388 [18] it was 10 days; in the assay on P388 [19] it was 12 days; in the assay on P388 [20], 10 days; with P388 [21] it was 10 days. Moreover, the figures for the MST in the assay on P388 [22] and in the assay on P388 [23] were 10 days and 11 days, respectively.
